Source: ChEMBL document CHEMBL3271984, “Antifungal activity of 4-substituted crotonic acid esters” (1976)
Values after ≈ are worked out from the molar mass of the structure shown.

What was measured:
Type in all cases: functional
[1] = test system: Mucor mucedo; test: Antifungal activity against Mucor mucedo ATCC 7941 assessed as growth inhibition at pH 5.6 incubated for 20 hrs in absence of 10% beef serum; conditions: ATCC 7941, 20 h, read-out: MIC100
Summary of the method: (§1)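 Agar dilution in Sabouraud dextrose agar at pH 5.6 or 7.0, with or without 10% beef serum. C. albicans and M. mucedo were incubated 20 h at 37°; A. niger and T. mentagrophytes 5 days at 28°. The value is the minimal µg/ml giving 100% inhibition. Steps were 1 µg/ml up to 10, 2 up to 20, then 10 up to 100 µg/ml maximum.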

[2] = test system: Mucor mucedo; test: Antifungal activity against Mucor mucedo ATCC 7941 assessed as growth inhibition at pH 7 incubated for 20 hrs in absence of 10% beef serum; conditions: ATCC 7941, 20 h, read-out: MIC100; summary of the method: as §1
[3] = test system: Trichophyton mentagrophytes; test: Antifungal activity against Trichophyton mentagrophytes ATCC 9129 assessed as growth inhibition at pH 5.6 incubated for 5 days in absence of 10% beef serum; conditions: ATCC 9129, 120 h, read-out: MIC100; summary of the method: as §1
[4] = test system: Trichophyton mentagrophytes; test: Antifungal activity against Trichophyton mentagrophytes ATCC 9129 assessed as growth inhibition at pH 7 incubated for 5 days in absence of 10% beef serum; conditions: ATCC 9129, 120 h, read-out: MIC100; summary of the method: as §1
[5] = test system: Mucor mucedo; test: Antifungal activity against Mucor mucedo ATCC 7941 assessed as ratio of cystine to compound at pH 7 incubated for 20 hrs in absence of 10% beef serum
Summary of the method: (§2)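 Sabouraud agar at pH 7.0 without beef serum. The toxicant was added at one increment above its minimal inhibitory level for each organism. Cystine, cysteine or glutathione was added at molar ratios of 1:1 to 10:1 versus toxicant, in 1-equiv steps. Plates were inoculated and incubated at 37° for 20 h (C. albicans, M. mucedo) or 28° for 5 days (A. niger, T. mentagrophytes), then scored for growth.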

[6] = test system: Trichophyton mentagrophytes; test: Antifungal activity against Trichophyton mentagrophytes ATCC 9129 assessed as ratio of cystine to compound at pH 7 incubated for 5 days in absence of 10% beef serum; summary of the method: as §2
[7] = test system: Trichophyton mentagrophytes; test: Antifungal activity against Trichophyton mentagrophytes ATCC 9129 assessed as ratio of cysteine to compound at pH 7 incubated for 5 days in absence of 10% beef serum; summary of the method: as §2
[8] = test system: Mucor mucedo; test: Antifungal activity against Mucor mucedo ATCC 7941 assessed as ratio of cysteine to compound at pH 7 incubated for 20 hrs in absence of 10% beef serum; summary of the method: as §2
[9] = test system: Mucor mucedo; test: Antifungal activity against Mucor mucedo ATCC 7941 assessed as ratio of glutathione to compound at pH 7 incubated for 20 hrs in absence of 10% beef serum; summary of the method: as §2
[10] = test system: Trichophyton mentagrophytes; test: Antifungal activity against Trichophyton mentagrophytes ATCC 9129 assessed as ratio of glutathione to compound at pH 7 incubated for 5 days in absence of 10% beef serum; summary of the method: as §2
[11] = test system: Candida albicans; test: Antifungal activity against Candida albicans ATCC 10231 assessed as growth inhibition at pH 7 incubated for 20 hrs in presence of 10% beef serum; conditions: ATCC 10231, 20 h, read-out: MIC100; summary of the method: as §1
[12] = test system: Candida albicans; test: Antifungal activity against Candida albicans ATCC 10231 assessed as growth inhibition at pH 5.6 incubated for 20 hrs in absence of 10% beef serum; conditions: ATCC 10231, 20 h, read-out: MIC100; summary of the method: as §1
[13] = test system: Candida albicans; test: Antifungal activity against Candida albicans ATCC 10231 assessed as growth inhibition at pH 5.6 incubated for 20 hrs in presence of 10% beef serum; conditions: ATCC 10231, 20 h, read-out: MIC100; summary of the method: as §1
[14] = test system: Candida albicans; test: Antifungal activity against Candida albicans ATCC 10231 assessed as growth inhibition at pH 7 incubated for 20 hrs in absence of 10% beef serum; conditions: ATCC 10231, 20 h, read-out: MIC100; summary of the method: as §1
[15] = test system: Aspergillus niger; test: Antifungal activity against Aspergillus niger ATCC 1004 assessed as growth inhibition at pH 5.6 incubated for 5 days in absence of 10% beef serum; conditions: ATCC 1004, 120 h, read-out: MIC100; summary of the method: as §1
[16] = test system: Aspergillus niger; test: Antifungal activity against Aspergillus niger ATCC 1004 assessed as growth inhibition at pH 5.6 incubated for 5 days in presence of 10% beef serum; conditions: ATCC 1004, 120 h, read-out: MIC100; summary of the method: as §1
[17] = test system: Aspergillus niger; test: Antifungal activity against Aspergillus niger ATCC 1004 assessed as growth inhibition at pH 7 incubated for 5 days in absence of 10% beef serum; conditions: ATCC 1004, 120 h, read-out: MIC100; summary of the method: as §1
[18] = test system: Aspergillus niger; test: Antifungal activity against Aspergillus niger ATCC 1004 assessed as growth inhibition at pH 7 incubated for 5 days in presence of 10% beef serum; conditions: ATCC 1004, 120 h, read-out: MIC100; summary of the method: as §1
[19] = test system: Mucor mucedo; test: Antifungal activity against Mucor mucedo ATCC 7941 assessed as growth inhibition at pH 5.6 incubated for 20 hrs in presence of 10% beef serum; conditions: ATCC 7941, 20 h, read-out: MIC100; summary of the method: as §1
[20] = test system: Mucor mucedo; test: Antifungal activity against Mucor mucedo ATCC 7941 assessed as growth inhibition at pH 7 incubated for 20 hrs in presence of 10% beef serum; conditions: ATCC 7941, 20 h, read-out: MIC100; summary of the method: as §1
[21] = test system: Trichophyton mentagrophytes; test: Antifungal activity against Trichophyton mentagrophytes ATCC 9129 assessed as growth inhibition at pH 5.6 incubated for 5 days in presence of 10% beef serum; conditions: ATCC 9129, 120 h, read-out: MIC100; summary of the method: as §1
[22] = test system: Trichophyton mentagrophytes; test: Antifungal activity against Trichophyton mentagrophytes ATCC 9129 assessed as growth inhibition at pH 7 incubated for 5 days in presence of 10% beef serum; conditions: ATCC 9129, 120 h, read-out: MIC100; summary of the method: as §1
[23] = test system: Candida albicans; test: Antifungal activity against Candida albicans ATCC 10231 assessed as ratio of cystine to compound at pH 7 incubated for 20 hrs in absence of 10% beef serum; summary of the method: as §2
[24] = test system: Aspergillus niger; test: Antifungal activity against Aspergillus niger ATCC 1004 assessed as ratio of cystine to compound at pH 7 incubated for 5 days in absence of 10% beef serum; summary of the method: as §2
[25] = test system: Aspergillus niger; test: Antifungal activity against Aspergillus niger ATCC 1004 assessed as ratio of cysteine to compound at pH 7 incubated for 5 days in absence of 10% beef serum; summary of the method: as §2
[26] = test system: Candida albicans; test: Antifungal activity against Candida albicans ATCC 10231 assessed as ratio of cysteine to compound at pH 7 incubated for 20 hrs in absence of 10% beef serum; summary of the method: as §2
[27] = test system: Candida albicans; test: Antifungal activity against Candida albicans ATCC 10231 assessed as ratio of glutathione to compound at pH 7 incubated for 20 hrs in absence of 10% beef serum; summary of the method: as §2
[28] = test system: Aspergillus niger; test: Antifungal activity against Aspergillus niger ATCC 1004 assessed as ratio of glutathione to compound at pH 7 incubated for 5 days in absence of 10% beef serum; summary of the method: as §2

MIC [1] | MIC [2] | MIC [3] | MIC [4] | SMILES | Ratio [5] | Ratio [6] | Ratio [7] | Ratio [8] | Ratio [9] | Ratio [10] | also measured
70 µg/mL (≈ 479 µM) | 80 µg/mL (≈ 547 µM) | 90 µg/mL (≈ 616 µM) | 70 µg/mL (≈ 479 µM) | COC(=O)/C=C/CSC | >10 | >10 | <1 | <1 | <1 | <1 | –
6 µg/mL (≈ 33.5 µM) | 10 µg/mL (≈ 55.9 µM) | 3 µg/mL (≈ 16.8 µM) | 5 µg/mL (≈ 27.9 µM) | COC(=O)/C=C/CBr | >10 | >10 | 10 | 4 | 8 | 9 | MIC [11]: 30 µg/mL; MIC [12]: 30 µg/mL (≈ 168 µM); MIC [13]: 30 µg/mL; MIC [14]: 30 µg/mL (≈ 168 µM); MIC [15]: 50 µg/mL (≈ 279 µM); MIC [16]: 50 µg/mL; MIC [17]: 50 µg/mL (≈ 279 µM); MIC [18]: 60 µg/mL; MIC [19]: 8 µg/mL; MIC [20]: 14 µg/mL; MIC [21]: 5 µg/mL; MIC [22]: 6 µg/mL; Ratio [23]: >10; Ratio [24]: >10; Ratio [25]: <1; Ratio [26]: 2; Ratio [27]: 3; Ratio [28]: <1
